From ChEMBL document CHEMBL4382232, “Grayanane Diterpenoid Glucosides from the Leaves of Rhododendron micranthum and Their Bioactivities Evaluation” (2018)
Active and inactive are the calls of the source. The calls are words filed in the database; no cut-off is given here.

Experiments:
Mus musculus [1] = experiment: Antinociceptive activity in Kunming mouse model of acetic-acid-induced writhing assessed as inhibition of writhing numbers at 5 mg/kg measured for 30 mins relative to control; format: functional; details: for inhibition in vivo at 5 mg/kg: 0.5 h
Procedure, shortened: (§1)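 Acetic-acid-induced writhing model in Kunming mice (10 per group); doses 0.2, 1.0 and 5.0 mg/kg; vehicle-treated and morphine positive-control groups; inhibition of writhing relative to vehicle; mean ± SEM; one-way ANOVA with Bonferroni test. Animal work approved by institutional ethics committee.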

HL-60 = experiment: Cytotoxicity against human HL60 cells at 40 uM after 48 hrs by MTT assay; format: functional, cell-based
SMMC-7721 = experiment: Cytotoxicity against human SMMC7721 cells at 40 uM after 48 hrs by MTT assay; format: functional, cell-based
Mus musculus [2] = experiment: Antinociceptive activity in Kunming mouse model of acetic-acid-induced writhing assessed as inhibition of writhing numbers at 1 mg/kg measured for 30 mins relative to control; format: functional; details: 0.5 h; procedure, shortened: as §1
RAW264.7 = experiment: Anti-inflammatory activity in mouse RAW264.7 cells assessed as inhibition of LPS-induced NO production at 40 uM; format: functional, cell-based
Mus musculus [3] = experiment: Antinociceptive activity in Kunming mouse model of acetic-acid-induced writhing assessed as inhibition of writhing numbers at 0.2 mg/kg measured for 30 mins relative to control; format: functional; details: 0.5 h; procedure, shortened: as §1
MCF7 = experiment: Cytotoxicity against human MCF7 cells at 40 uM after 48 hrs by MTT assay; format: functional, cell-based
SW480 = experiment: Cytotoxicity against human SW480 cells at 40 uM after 48 hrs by MTT assay; format: functional, cell-based
A549 = experiment: Cytotoxicity against human A549 cells at 40 uM after 48 hrs by MTT assay; format: functional, cell-based
[4] = molecular target: T1, Tyrosine-protein phosphatase non-receptor type 1 (Homo sapiens) (UniProt P18031); experiment: Inhibition of recombinant human PTP1B at 40 uM using pNPP as substrate preincubated for 10 mins followed by substrate addition and measured after 30 mins at 5 mins time interval for 30 mins
T1 sequence (whole entry): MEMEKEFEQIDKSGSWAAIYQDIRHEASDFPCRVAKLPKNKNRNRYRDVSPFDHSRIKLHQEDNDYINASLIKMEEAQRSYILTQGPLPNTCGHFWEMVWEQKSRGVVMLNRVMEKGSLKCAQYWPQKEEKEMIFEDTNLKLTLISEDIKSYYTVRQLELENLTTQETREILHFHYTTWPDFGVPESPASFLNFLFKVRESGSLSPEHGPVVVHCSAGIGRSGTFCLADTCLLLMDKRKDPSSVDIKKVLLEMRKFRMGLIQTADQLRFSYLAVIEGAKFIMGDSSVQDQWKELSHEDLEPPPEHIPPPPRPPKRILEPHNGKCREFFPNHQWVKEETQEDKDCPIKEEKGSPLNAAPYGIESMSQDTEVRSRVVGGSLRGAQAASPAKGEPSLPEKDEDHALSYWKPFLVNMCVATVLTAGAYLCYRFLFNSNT

Row | SMILES | inhibition in vivo at 5 mg/kg (Mus musculus [1]) [%] | Activity (HL-60) | Activity (SMMC-7721) | inhibition in vivo at 1 mg/kg (Mus musculus [2]) [%] | inhibition (RAW264.7) | inhibition in vivo at 0.2 mg/kg (Mus musculus [3]) [%] | Activity (MCF7) | Activity (SW480) | Activity (A549) | inhibition [4] | inhibition (Mus musculus [1])
1 | C=C1[C@H]2C[C@H](O[C@@H]3O[C@H](CO)[C@@H](O)[C@H](O)[C@H]3O)C(C)(C)[C@]2(O)CC[C@@]23C[C@@H](CC[C@@H]12)[C@](C)(O)C3 | 82.3 | inactive | inactive | 58.7 | inactive | 46.1 | inactive | inactive | inactive | inactive | –
2 | C=C1[C@@H]2CC[C@@H]3C[C@@]2(C[C@@H](O)[C@@]2(O)[C@H]1C[C@@H](O[C@@H]1O[C@H](CO)[C@@H](O)[C@H](O)[C@H]1O)C2(C)C)C[C@@]3(C)O | – | inactive | inactive | – | inactive | – | inactive | inactive | inactive | inactive | Active
3 | C=C1[C@@H]2CC[C@@H]3C[C@@]2(C[C@@H](O)[C@@]2(O)[C@H]1C[C@H](O)C2(C)C)C[C@@]3(C)O[C@@H]1O[C@H](CO)[C@@H](O)[C@H](O)[C@H]1O | > 50 | inactive | inactive | – | inactive | – | inactive | inactive | inactive | inactive | –
4 | C=C1[C@@H]2CC[C@@H]3[C@@H](O)[C@@]2(C[C@@H](O)[C@@]2(O)[C@H]1C[C@H](O[C@@H]1O[C@H](CO)[C@@H](O)[C@H](O)[C@H]1O)C2(C)C)C[C@@]3(C)O | > 50 | inactive | inactive | – | inactive | – | inactive | inactive | inactive | inactive | –
5 | C=C1[C@@H]2CC[C@@H]3C[C@@]2(C[C@@H](O)[C@@]2(O)[C@H]1C[C@H](O[C@@H]1O[C@H](CO)[C@@H](O)[C@H](O)[C@H]1O)C2(C)C)C[C@@]3(C)O | – | inactive | inactive | – | inactive | – | inactive | inactive | inactive | inactive | Active
6 | CC(=O)O[C@@H]1[C@H]2CC[C@H]3[C@@](C)(O)[C@@H]4C[C@H](O[C@@H]5O[C@H](CO)[C@@H](O)[C@H](O)[C@H]5O)C(C)(C)[C@@]4(O)[C@H](O)C[C@@]13C[C@@]2(C)O | – | inactive | inactive | – | inactive | – | inactive | inactive | inactive | inactive | inactive
7 | CC1(C)[C@@H](O[C@@H]2O[C@H](CO)[C@@H](O)[C@H](O)[C@H]2O)C[C@H]2[C@](C)(O)[C@@H]3CC[C@@H]4[C@@H](O)[C@@]3(C[C@@H](O)[C@@]21O)C[C@@]4(C)O | > 50 | inactive | inactive | – | inactive | – | inactive | inactive | inactive | inactive | –
8 | C=C1[C@@H]2CC[C@H]3C(C)=C[C@]2(C[C@@H](O)[C@@]2(O)[C@H]1C[C@H](O[C@@H]1O[C@H](CO)[C@@H](O)[C@H](O)[C@H]1O)C2(C)C)[C@@H]3O | 50 | inactive | inactive | – | inactive | – | inactive | inactive | inactive | inactive | –
9 | C=C1[C@H]2C[C@H](O)C(C)(C)[C@@]2(O)[C@H](O)C[C@@]23C[C@@H](CC[C@@H]12)[C@](C)(O[C@@H]1O[C@H](CO)[C@@H](O)[C@H](O)[C@H]1O)C3 | – | inactive | inactive | – | inactive | – | inactive | inactive | inactive | inactive | Active
10 | C=C1[C@@H]2CC[C@@H]3[C@@H](OC(C)=O)[C@@]2(C[C@@H](O)[C@@]2(O)[C@H]1C[C@H](O[C@@H]1O[C@H](CO)[C@@H](O)[C@H](O)[C@H]1O)C2(C)C)C[C@@]3(C)O | – | inactive | inactive | – | inactive | – | inactive | inactive | inactive | inactive | Active
